ChEMBL document CHEMBL1275574, “Lysine-enriched cecropin-mellitin antimicrobial peptides with enhanced selectivity” (Antimicrob Agents Chemother, 2008)
In brackets after ≈: the same amount, converted by molar mass. Peptide text beside a SMILES is read from it.

Assays:
[1] = test system: Staphylococcus aureus; test: Antimicrobial activity against Staphylococcus aureus BBA-41; type: functional
Method in brief: (§1)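 MICs were determined by standard methods on the gram-negative strains and on S. aureus strains 6538p (methicillin-sensitive) and BBA-41 (methicillin-resistant). Peptides had acetylated N termini and amidated C termini, and were purified by RP-HPLC. Reported as the range of values seen in at least three independent experiments.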

[2] = Selectivity index, Ratio of MIC for Pseudomonas aeruginosa PAO1 to fraction of human erythrocyte hemolysis at 64 uM; type: functional
[3] = test system: Escherichia coli; test: Antimicrobial activity against Escherichia coli BL21; type: functional; method in brief: as §1
[4] = test system: Staphylococcus aureus; test: Antimicrobial activity against Staphylococcus aureus 6538p; type: functional; method in brief: as §1
[5] = organism: Homo sapiens; test: Hemolysis of human erythrocyte at 64 uM; type: ADME
Method in brief: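 Peptide (64 μM) was incubated with a 1% suspension of fresh human erythrocytes at 37°C for 1 h. Released hemoglobin was measured and expressed relative to cells lysed with 1% Triton X-100. Values are means of multiple independent experiments.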

[6] = test system: J774.A1; test: Cytotoxicity against mouse […] cell assessed as survival rate; type: functional; parameters: concentration or dose not given beside the values
Method in brief: (§2)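 Cultured murine macrophages were exposed to peptide at a final concentration of 30 μM or 10 μM, depending on the peptide. Viability was read by MTT conversion to formazan. Results are percent survival versus buffer-treated controls, as mean and standard error of the mean of at least three independent experiments.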

[7] = Selectivity index, Ratio of MIC for Staphylococcus epidermidis to fraction of human erythrocyte hemolysis at 64 uM; type: functional
[8] = Selectivity index, Ratio of MIC for Escherichia coli BL21 to fraction of human erythrocyte hemolysis at 64 uM; type: functional
[9] = test system: Pseudomonas aeruginosa; test: Antimicrobial activity against Pseudomonas aeruginosa PAO1; type: functional; method in brief: as §1
[10] = test system: Staphylococcus epidermidis; test: Antimicrobial activity against Staphylococcus epidermidis; type: functional
[11] = test system: RAW264.7; test: Cytotoxicity against mouse RAW264.7 cell assessed as survival rate; type: functional; parameters: concentration or dose not given beside the values; method in brief: as §2
[12] = Selectivity index, Ratio of MIC for Staphylococcus aureus 6538p to fraction of human erythrocyte hemolysis at 64 uM; type: functional
[13] = test system: RAW264.7; test: Cytotoxicity against mouse RAW264.7 cell assessed as survival rate at 10 uM; type: functional; method in brief: as §2
[14] = test system: J774.A1; test: Cytotoxicity against mouse […] cell assessed as survival rate at 10 uM; type: functional; method in brief: as §2

MIC [1] | MIC [3] | MIC [4] | MIC [9] | MIC [10] | SMILES | Selectivity Index [2] | Hemolysis [5] | Activity [6] | Selectivity Index [7] | Selectivity Index [8] | Activity [11] | Selectivity Index [12] | Activity [13] | Activity [14]
> 16 µM | 0.25 µM (≈ 0.457 µg/mL) | 16 µM (≈ 29.2 µg/mL) | 0.5 µM (≈ 0.914 µg/mL) | 0.5 µM (≈ 0.914 µg/mL) | CC[C@H](C)[C@H](NC(=O)[C@H](CCCCN)NC(=O)[C@H](CCCCN)NC(=O)[C@H](Cc1ccccc1)NC(=O)[C@H](CCCCN)NC(=O)[C@H](CCCCN)NC(=O)[C@H](Cc1c[nH]c2ccccc12)NC(=O)[C@H](CCCCN)NC(C)=O)C(=O)NCC(=O)N[C@@H](C)C(=O)N[C@H](C(=O)N[C@@H](CC(C)C)C(=O)N[C@@H](CCCCN)C(=O)N[C@H](C(=O)N[C@@H](CC(C)C)C(N)=O)C(C)C)C(C)C (Ac-KWKKFKKIGAVLKVL-NH2) | 4.8 | 21% | 81% | 9.5 | 9.5 | 73% | 0.3 | – | –
> 16 µM | 1 µM (≈ 1.86 µg/mL) | > 16 µM | 1 µM (≈ 1.86 µg/mL) | 0.5 µM (≈ 0.928 µg/mL) | CC[C@H](C)[C@H](NC(=O)[C@H](CCCCN)NC(=O)[C@H](CCCCN)NC(=O)[C@H](Cc1ccccc1)NC(=O)[C@H](CCCCN)NC(=O)[C@H](CCCCN)NC(=O)[C@H](Cc1c[nH]c2ccccc12)NC(=O)[C@H](CCCCN)NC(C)=O)C(=O)NCC(=O)N[C@@H](C)C(=O)N[C@H](C(=O)N[C@@H](CC(C)C)C(=O)N[C@@H](CCCCN)C(=O)N[C@@H](CCCCN)C(=O)N[C@@H](CC(C)C)C(N)=O)C(C)C (Ac-KWKKFKKIGAVLKKL-NH2) | 8.3 | 3% | 94% | 68 | 16.7 | 104% | <0.5 | – | –
1 µM (≈ 1.81 µg/mL) | 0.5 µM (≈ 0.906 µg/mL) | 0.5 µM (≈ 0.906 µg/mL) | 2 µM (≈ 3.62 µg/mL) | 0.5 µM (≈ 0.906 µg/mL) | CC[C@H](C)[C@H](NC(=O)[C@H](CCCCN)NC(=O)[C@H](CCCCN)NC(=O)[C@H](Cc1ccccc1)NC(=O)[C@H](CC(C)C)NC(=O)[C@H](CCCCN)NC(=O)[C@H](Cc1c[nH]c2ccccc12)NC(=O)[C@H](CCCCN)NC(C)=O)C(=O)NCC(=O)N[C@@H](C)C(=O)N[C@H](C(=O)N[C@@H](CC(C)C)C(=O)N[C@@H](CCCCN)C(=O)N[C@H](C(=O)N[C@@H](CC(C)C)C(N)=O)C(C)C)C(C)C (Ac-KWKLFKKIGAVLKVL-NH2) | 0.56 | 45% | – | 2.2 | 2.2 | – | 1.1 | 21% | 16%
8 µM (≈ 14.7 µg/mL) | 1 µM (≈ 1.84 µg/mL) | 4 µM (≈ 7.37 µg/mL) | 2 µM (≈ 3.68 µg/mL) | 0.25 µM (≈ 0.46 µg/mL) | CC[C@H](C)[C@H](NC(=O)[C@H](CCCCN)NC(=O)[C@H](CCCCN)NC(=O)[C@H](Cc1ccccc1)NC(=O)[C@H](CC(C)C)NC(=O)[C@H](CCCCN)NC(=O)[C@H](Cc1c[nH]c2ccccc12)NC(=O)[C@H](CCCCN)NC(C)=O)C(=O)NCC(=O)N[C@@H](C)C(=O)N[C@H](C(=O)N[C@@H](CC(C)C)C(=O)N[C@@H](CCCCN)C(=O)N[C@@H](CCCCN)C(=O)N[C@@H](CC(C)C)C(N)=O)C(C)C (Ac-KWKLFKKIGAVLKKL-NH2) | 6.25 | 4% | 74% | 48 | 6.25 | 88% | 3 | – | –
4 µM (≈ 7.48 µg/mL) | 0.5 µM (≈ 0.935 µg/mL) | 1 µM (≈ 1.87 µg/mL) | 1 µM (≈ 1.87 µg/mL) | 0.5 µM (≈ 0.935 µg/mL) | CC[C@H](C)[C@H](NC(=O)[C@H](CCCCN)NC(=O)[C@H](CCCCN)NC(=O)[C@H](Cc1ccccc1)NC(=O)[C@H](CC(C)C)NC(=O)[C@H](CCCCN)NC(=O)[C@H](Cc1c[nH]c2ccccc12)NC(=O)[C@H](CCCCN)NC(C)=O)C(=O)NCC(=O)N[C@@H](CCCCN)C(=O)N[C@H](C(=O)N[C@@H](CC(C)C)C(=O)N[C@@H](CCCCN)C(=O)N[C@H](C(=O)N[C@@H](CC(C)C)C(N)=O)C(C)C)C(C)C (Ac-KWKLFKKIGKVLKVL-NH2) | 0.4 | 67% | 43% | 3 | 1.5 | 56% | 0.8 | – | –
> 16 µM | 0.5 µM (≈ 0.942 µg/mL) | 16 µM (≈ 30.2 µg/mL) | 0.5 µM (≈ 0.942 µg/mL) | 0.25 µM (≈ 0.471 µg/mL) | CC[C@H](C)[C@H](NC(=O)[C@H](CCCCN)NC(=O)[C@H](CCCCN)NC(=O)[C@H](Cc1ccccc1)NC(=O)[C@H](CCCCN)NC(=O)[C@H](CCCCN)NC(=O)[C@H](Cc1c[nH]c2ccccc12)NC(=O)[C@H](CCCCN)NC(C)=O)C(=O)NCC(=O)N[C@@H](CCCCN)C(=O)N[C@H](C(=O)N[C@@H](CC(C)C)C(=O)N[C@@H](CCCCN)C(=O)N[C@H](C(=O)N[C@@H](CC(C)C)C(N)=O)C(C)C)C(C)C (Ac-KWKKFKKIGKVLKVL-NH2) | 11 | 9% | 88% | 44 | 22 | 86% | 0.7 | – | –
16 µM (≈ 30.4 µg/mL) | 1 µM (≈ 1.9 µg/mL) | 4 µM (≈ 7.59 µg/mL) | 1 µM (≈ 1.9 µg/mL) | 0.25 µM (≈ 0.475 µg/mL) | CC[C@H](C)[C@H](NC(=O)[C@H](CCCCN)NC(=O)[C@H](CCCCN)NC(=O)[C@H](Cc1ccccc1)NC(=O)[C@H](CC(C)C)NC(=O)[C@H](CCCCN)NC(=O)[C@H](Cc1c[nH]c2ccccc12)NC(=O)[C@H](CCCCN)NC(C)=O)C(=O)NCC(=O)N[C@@H](CCCCN)C(=O)N[C@H](C(=O)N[C@@H](CC(C)C)C(=O)N[C@@H](CCCCN)C(=O)N[C@@H](CCCCN)C(=O)N[C@@H](CC(C)C)C(N)=O)C(C)C (Ac-KWKLFKKIGKVLKKL-NH2) | 6.25 | 8% | 45% | 50 | 12.5 | 57% | 1.5 | – | –
